According to ChEMBL document CHEMBL3102776, “Synthesis and biological evaluation of farnesylthiosalicylamides as potential anti-tumor agents” (Bioorg Med Chem, 2014):
In brackets after ≈: the same amount, converted by molar mass. Activity calls are given as the source filed them. No cut-off for these calls is given here.

Experiments:
MCF7 = test: Cytotoxicity against human MCF7 cells after 48 hrs by MTT assay; format: functional, cell-based; settings: MCF7, 48 h
Summary of the method: (§1)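 Cells seeded at 10⁴ per well in DMEM with 10% FBS and grown overnight. Compound at a range of concentrations for 48 h, in triplicate. MTT (5 mg mL⁻¹ stock) added for the last 4 h, formazan dissolved in DMSO, absorbance read at 570 nm. Percent inhibition used to derive IC50. Values are mean ± SEM of at least three independent experiments.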

[1] = Cytotoxicity against human H460 cells after 48 hrs by MTT assay; format: functional, cell-based; settings: NCI-H460, 48 h; summary of the method: as §1
SMMC-7721 [2] = test: Cytotoxicity against human SMMC7721 cells after 48 hrs by MTT assay; format: functional, cell-based; settings: SMMC-7721, 48 h; summary of the method: as §1
[3] = Cytotoxicity against human PANC1 cells after 48 hrs by MTT assay; format: functional, cell-based; settings: PANC-1, 48 h; summary of the method: as §1
SK-OV-3 = test: Cytotoxicity against human SKOV3 cells after 48 hrs by MTT assay; format: functional, cell-based; settings: SK-OV-3, 48 h; summary of the method: as §1
[4] = Cytotoxicity against human SGC7901 cells after 48 hrs by MTT assay; format: functional, cell-based; settings: SGC-7901, 48 h; summary of the method: as §1
EJ = test: Cytotoxicity against human EJ cells after 48 hrs by MTT assay; format: functional, cell-based; summary of the method: as §1
[5] = Aqueous solubility of the compound in 10% PEG400 aqueous solution after 24 hrs by HPLC analysis; format: physicochemical
Summary of the method: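 Roughly 20.0 mg of solid in 5 mL of 10% PEG400 in water. Sonicated 10 min, then stirred 24 h at 25 °C in a water bath. Centrifuged 10 min at 10,000 rpm and the supernatant passed through a microporous membrane. Concentration measured by HPLC against a standard curve.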

SMMC-7721 [6] = test: Induction of apoptosis in human SMMC7721 cells assessed as viable cells at 12 uM after 48 hrs by annexin V-FITC/propidium iodide staining-based flow cytometry (reference value: 93.81%); format: functional; settings: SMMC-7721, 48 h, read-out: Activity
SMMC-7721 [7] = test: Inhibition of Ras in human SMMC7721 cells assessed as reduction in phosphorylated ERK2 level at 12 uM after 8 hrs by immunoblotting analysis; format: cell-based
Summary of the method: (§2)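 SMMC-7721 cells at 1.5 × 10⁵/mL treated with 3.0, 6.0 or 12 µmol/L compound or vehicle for 8 h. Cells lysed, 50 µg protein per lane run on 12% SDS–PAGE gels. Blots probed for total and phospho-ERK1/2 (Thr202/Tyr204), total and phospho-Akt (Ser473), and β-actin. Densitometry relative to β-actin. Means ± SEM of three experiments.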

SMMC-7721 [8] = test: Induction of apoptosis in human SMMC7721 cells assessed as early apoptotic cells at 12 uM after 48 hrs by annexin V-FITC/propidium iodide staining-based flow cytometry (reference value: 3.87%); format: functional
SMMC-7721 [9] = test: Induction of apoptosis in human SMMC7721 cells assessed as necrotic cells at 12 uM after 48 hrs by annexin V-FITC/propidium iodide staining-based flow cytometry (reference value: 0.77%); format: functional
SMMC-7721 [10] = test: Induction of apoptosis in human SMMC7721 cells assessed as late apoptotic cells at 12 uM after 48 hrs by annexin V-FITC/propidium iodide staining-based flow cytometry (reference value: 1.55%); format: functional
SMMC-7721 [11] = test: Inhibition of Ras in human SMMC7721 cells assessed as reduction in phosphorylated ERK1 level at 12 uM after 8 hrs by immunoblotting analysis; format: cell-based; summary of the method: as §2
[12] = Lipophilicity, log P of the compound in 10% PEG400 aqueous solution; format: physicochemical
SMMC-7721 [13] = test: Inhibition of Ras in human SMMC7721 cells assessed as reduction in phosphorylated Akt level at 12 uM after 8 hrs by immunoblotting analysis; format: cell-based; summary of the method: as §2

| Compound | IC50 (MCF7) [µM] | IC50 [1] [µM] | IC50 (SMMC-7721 [2]) [µM] | IC50 [3] [µM] | IC50 (SK-OV-3) [µM] | IC50 [4] [µM] | IC50 (EJ) [µM] | solubility at 24 h [5] [µg/mL] | viability at 12 µM (SMMC-7721 [6]) [%] | Activity (SMMC-7721 [7]) | Activity (SMMC-7721 [8]) [%] | Activity (SMMC-7721 [9]) [%] | Activity (SMMC-7721 [10]) [%] | Activity (SMMC-7721 [11]) | logP [12] | Activity (SMMC-7721 [13]) |
| --- | --- | --- | --- | --- | --- | --- | --- | --- | --- | --- | --- | --- | --- | --- | --- | --- |
| CNC(=O)c1cc(Oc2ccc(NC(=O)Nc3ccc(Cl)c(C(F)(F)F)c3)cc2)ccn1 [SORAFENIB] | 9.12 | 10.8 | 18.7 | 12.3 | 9.25 | 11.5 | 22.9 | – | – | – | – | – | – | – | – | – |
| CC(C)=CCC/C(C)=C/CC/C(C)=C/CSc1ccccc1C(=O)NCCOCCNC(=O)c1ccccc1SC/C=C(\C)CC/C=C(\C)CCC=C(C)C | 30 | 43.5 | 29 | 29.8 | 34.4 | 43.8 | 27.8 | – | – | – | – | – | – | – | – | – |
| CC(C)=CCC/C(C)=C/CC/C(C)=C/CSc1ccccc1C(=O)NCCCCCNC(=O)c1ccccc1SC/C=C(\C)CC/C=C(\C)CCC=C(C)C | > 50 | 47.1 | 36.2 | > 50 | 41.9 | > 50 | 39.5 | < 10 | – | – | – | – | – | – | – | – |
| CC(C)=CCC/C(C)=C/CC/C(C)=C/CSc1ccccc1C(=O)NCCNC(=O)c1ccccc1SC/C=C(\C)CC/C=C(\C)CCC=C(C)C | > 50 | > 50 | > 50 | > 50 | > 50 | > 50 | > 50 | – | – | – | – | – | – | – | – | – |
| CC(C)=CCC/C(C)=C/CC/C(C)=C/CSc1ccccc1C(=O)NCCCNC(=O)c1ccccc1SC/C=C(\C)CC/C=C(\C)CCC=C(C)C | > 50 | > 50 | > 50 | > 50 | > 50 | > 50 | > 50 | – | – | – | – | – | – | – | – | – |
| CC(C)=CCC/C(C)=C/CC/C(C)=C/CSc1ccccc1C(=O)N1CCN(C(=O)c2ccccc2SC/C=C(\C)CC/C=C(\C)CCC=C(C)C)CC1 | > 50 | > 50 | > 50 | > 50 | > 50 | > 50 | > 50 | – | – | – | – | – | – | – | – | – |
| CC(C)=CCC/C(C)=C/CC/C(C)=C/CSc1ccccc1C(=O)O [SALIRASIB] | 49.1 | 49.2 | 69.7 | 53.6 | 51.2 | 41.3 | 47.6 | 3650 (≈ 10.2 mM) | 80.4 | Active | 13.49 | 0.21 | 5.87 | Active | 6.32 | Active |
| CC(C)=CCC/C(C)=C/CC/C(C)=C/CSc1ccccc1C(=O)NCCCCCCNC(=O)c1ccccc1SC/C=C(\C)CC/C=C(\C)CCC=C(C)C | 40.6 | > 50 | > 50 | > 50 | > 50 | > 50 | 43.9 | – | – | – | – | – | – | – | – | – |
